Test results taken from PubChem BioAssay.
Calls of active or inactive are those of the source. Cut-off read from the data, not from the text of the source, unless noted: active = inhibition above about 30%; inactive = the rest.

Tests used:
[1] = SK-BR-3 cell growth inhibitors, pilot screen, 24 h, human (AID 572;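 active = viability at or below 10% of carrier control in both of two separate runs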;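 note: compound exposure lasted between 18 and 24 h rather than exactly 24 h; 100% = carrier-treated control wells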); details: SK-BR-3 viability, CellTiter-Glo luminescence, at 10 µM, stronger effect = lower value
[2] = HUVEC growth inhibition – cell-based, human, primary screen (AID 575;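 active = viability at or below 30% in both replicate assays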;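 note: 100% = median of untreated cell wells with 0.1% DMSO on each plate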); details: HUVEC proliferation, CellTiter-Glo luminescence, 72 h; at 10 µM; stronger effect = lower value
Outline: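 System: primary human umbilical vein endothelial cells; Quantity: 1250 endothelial cells in each well; Buffer or medium: supplemented EBM, 2% fetal bovine serum; Doses: one dose, 10 µM final, 0.1% DMSO; Incubation: 72 h compound incubation; Technique: ATP-based CellTiter-Glo luminescent read; Evaluation: percent of median DMSO-control luminescence; Controls: vehicle and MePR control wells.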

[3] = growth inhibitors of H69AR lung tumor, primary screen, human, duplicate replicates (AID 580;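 active = viability at or under a set limit in both replicates, limit being median viability minus 3 SD, cut at about 48% in these data, passing the limit was not always enough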;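 note: 100% = mean luminescence of untreated wells and 0% = no signal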); details: H69AR lung tumor cells viability, ATP luminescence, 72 h; at 10 µM; stronger effect = lower value
[4] = reversal of MRP1-mediated doxorubicin resistance, pilot screen, H69AR cells, doxorubicin co-treatment (AID 601;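 active = viability loss from added drug above about 55%, and viability with drug at most 40%, in both replicates, limit read from the data, passing the limit was not always enough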); details: CellTiter-Glo, 72 h, at 10 µM; for differential viability (reversal): stronger effect = higher value
[5] = 384-well plate pilot, post-Golgi transport modulator project, inhibition of yeast transport mutant growth (AID 636; in the data active = inhibition above about 31%); details: absorbance 615 nm, about 18 h, stronger effect = higher value
[6] = growth suppression of yeast trafficking mutant, preliminary HTS, modulators of trafficking downstream of Golgi apparatus project, 1536-format plate, OD 615 nm (AID 637); details: yeast transport mutant growth, absorbance 615 nm, 18 h; stronger effect = higher value
[7] = H69AR cells + 2 uM doxorubicin, measured here: viability with 2 uM doxorubicin, stronger effect = lower value
[8] = H69AR cells, compound alone cytotoxicity

Compound	viability [1]	viability [2]	viability [3]	differential viability (reversal) ([4]; H69AR cells + 2 uM doxorubicin)	viability [4, 7]	viability [4, 8]	inhibition [5]	inhibition [6]
c1cc2c(cc1Cn1cnnn1)OCO2	96% (inactive)	96.9% (inactive)	105% (inactive)	12.3% (inactive)	92.7%	105%	-1.95% (inactive)	4.26% (inactive)
CCN(CCCNC(=O)COc1cc(=O)n(CC)c2ccccc12)c1ccccc1	86% (inactive)	56.9% (inactive)	74.7% (inactive)	5.79% (inactive)	68.9%	74.7%	-5.32% (inactive)	-4.75% (inactive)
COCCNC(=O)CN1CCC(NC(=O)Nc2ccc(C(F)(F)F)cc2)CC1	92% (inactive)	96.5% (inactive)	102% (inactive)	8.66% (inactive)	93.5%	102%	-5.54% (inactive)	0.55% (inactive)
COC(=O)CSc1nnc(-c2ccc(OC)cc2OC)o1	77% (inactive)	93.1% (inactive)	109% (inactive)	16.5% (inactive)	92.8%	109%	-2.67% (inactive)	-5.64% (inactive)
Cc1nc(-c2coc3cc(OCC(=O)O)ccc3c2=O)cs1	93% (inactive)	107% (inactive)	90.5% (inactive)	1.5% (inactive)	89%	90.5%	-5.14% (inactive)	-7.64% (inactive)
COc1ccc(CN(C2CCCC2)S(=O)(=O)c2ccc(-n3cnnn3)cc2)cc1OC	71% (inactive)	80.5% (inactive)	81.6% (inactive)	-14% (inactive)	95.6%	81.6%	-7.12% (inactive)	0.81% (inactive)
Cc1cc(=O)oc2ccc(OCC(=O)N(Cc3ccc(F)cc3)Cc3ccco3)cc12	91% (inactive)	50.9% (inactive)	72% (inactive)	11.6% (inactive)	60.5%	72%	-2.47% (inactive)	-9.35% (inactive)
O=C(NCc1nc2ccccc2[nH]1)c1ccc(Cl)c(S(=O)(=O)N2CCCC2)c1	99% (inactive)	79.2% (inactive)	96.8% (inactive)	-3.96% (inactive)	101%	96.8%	0.55% (inactive)	-4.35% (inactive)
Cc1nc(SCC(=O)Nc2cc(C)on2)c2c3c(sc2n1)CCCC3	66.5% (inactive)	78.5% (inactive)	30.4% (active)	6.21% (inactive)	24.2%	30.4%	-2.97% (inactive)	-1.11% (inactive)
Cc1occc1-c1nc(-c2ccncc2)no1	79% (inactive)	83.2% (inactive)	95.4% (inactive)	2.9% (inactive)	92.5%	95.4%	0.96% (inactive)	-8.87% (inactive)
COc1ccc2c(c1)c(CC(=O)O)c(C)n2C(=O)c1ccc(Cl)cc1	99% (inactive)	69.3% (inactive)	95.6% (inactive)	3.25% (inactive)	92.3%	95.6%	-4.16% (inactive)	0.5% (inactive)
Cc1nn(C)c(C)c1NC(=O)CSc1nc(Cc2ccccc2)nc2c1cnn2-c1ccccc1	116% (inactive)	88% (inactive)	78.8% (inactive)	0.07% (inactive)	78.7%	78.8%	-2.05% (inactive)	5.48% (inactive)
O=C(COc1ccccc1Cl)NCCCN1CCOCC1	98% (inactive)	86.9% (inactive)	91.3% (inactive)	-0.6% (inactive)	91.9%	91.3%	3.15% (inactive)	-2.74% (inactive)
Cc1ccc(-c2nn(-c3ccccc3)cc2/C=C(\C#N)c2cccc(C#N)c2)o1	71% (inactive)	92% (inactive)	71.6% (inactive)	-1.65% (inactive)	73.3%	71.6%	-9.32% (inactive)	5.27% (inactive)
CC1(C2(O)CC(c3ccccc3)ON2)CCCCC1 (stereo unspecified)	108% (inactive)	95% (inactive)	84.1% (inactive)	-0.32% (inactive)	84.4%	84.1%	-4.73% (inactive)	-2.36% (inactive)
Cc1ccc(-n2c(N)c(C(N)=O)sc2=S)cc1	87% (inactive)	112% (inactive)	87.9% (inactive)	-0.38% (inactive)	88.3%	87.9%	-3.24% (inactive)	0.73% (inactive)
CCOC(=O)C1=C(N)OC2=C(C(=O)CC(C)(C)C2)C1c1ccco1 (stereo unspecified)	90% (inactive)	97.3% (inactive)	87.8% (inactive)	3.79% (inactive)	84%	87.8%	1.04% (inactive)	3.28% (inactive)
C=C(C)Cn1c(CCCNC(=O)C(C)(C)C)nc2ccccc21	104% (inactive)	92.9% (inactive)	102% (inactive)	0.305% (inactive)	101%	102%	-3.47% (inactive)	-4% (inactive)
CCc1ccc(Nc2cc(=O)n(C3CCCCC3)c(=O)[nH]2)cc1	136% (inactive)	44% (inactive)	18.3% (active)	-32.1% (inactive)	50.4%	18.3%	-3.65% (inactive)	-13% (inactive)

Compound	viability [1]	viability [2]	viability [3]	differential viability (reversal) ([4]; H69AR cells + 2 uM doxorubicin)	viability [4, 7]	viability [4, 8]	inhibition [5]	inhibition [6]
Cn1c(=O)[nH]c(=O)c2c1nc(Br)n2Cc1ccccc1F	116% (inactive)	78% (inactive)	86.9% (inactive)	16.6% (inactive)	70.2%	86.9%	3.15% (inactive)	3.87% (inactive)
Cc1ccc(CN2CCN(C(=O)C3CCC3)CC2)cc1	88% (inactive)	102% (inactive)	97% (inactive)	4.13% (inactive)	92.9%	97%	-8.49% (inactive)	2.36% (inactive)
COc1ccc(NC(=O)Nc2ccccc2C)c(OC)c1	93% (inactive)	95.1% (inactive)	89% (inactive)	20.8% (inactive)	68.2%	89%	-4.8% (inactive)	-1.09% (inactive)
Cc1cc(C(C)(C)C)cc(C)c1CC1=NCCN1	120% (inactive)	86.3% (inactive)	89.9% (inactive)	7.59% (inactive)	82.3%	89.9%	-2.73% (inactive)	-4.5% (inactive)
O=C(CSc1nnc(-c2ccccc2)o1)NC1CCCCC1	75% (inactive)	105% (inactive)	98.5% (inactive)	14.7% (inactive)	83.9%	98.5%	-7.12% (inactive)	3.55% (inactive)
COc1ccc(C)cc1-n1nnnc1SC/C(O)=C(\C#N)c1nc2ccccc2[nH]1	96% (inactive)	86.6% (inactive)	85.2% (inactive)	-13.1% (inactive)	98.4%	85.2%	-4.11% (inactive)	1.27% (inactive)
c1cc(C(c2nnnn2C2CCCC2)N2CCOCC2)ccn1 (stereo unspecified)	96.5% (inactive)	104% (inactive)	91.9% (inactive)	-0.285% (inactive)	92.2%	91.9%	-8.22% (inactive)	0.16% (inactive)
O=C(Nc1cccc2ccccc12)N1CCN(c2ccccc2)CC1	89% (inactive)	96.8% (inactive)	94.4% (inactive)	-7% (inactive)	101%	94.4%	-0.91% (inactive)	0.49% (inactive)
O=C(OCC(=O)c1ccccc1Br)c1ccccn1	142% (inactive)	89.8% (inactive)	86.8% (inactive)	5.17% (inactive)	81.7%	86.8%	-3.77% (inactive)	-1.64% (inactive)
CSc1c(CC(=O)NCCO)n(C)c2ccccc12	108% (inactive)	111% (inactive)	102% (inactive)	9.3% (inactive)	93.1%	102%	-4.13% (inactive)	0.91% (inactive)
COc1ccc(-c2nnnn2C)cc1S(=O)(=O)NCc1ccccc1	93.5% (inactive)	117% (inactive)	95.7% (inactive)	4.64% (inactive)	91.1%	95.7%	-0.26% (inactive)	-2.17% (inactive)
COc1cc2cc(C(c3nnnn3C3CCCC3)N(C)C3CCCCC3)c(=O)[nH]c2cc1OC (stereo unspecified)	81% (inactive)	85.2% (inactive)	81.9% (inactive)	-4.31% (inactive)	86.2%	81.9%	-1.3% (inactive)	-2.13% (inactive)
COc1ccc(OC)c(NC(=O)C2C3CC4OC(=O)C2C4C3)c1 (stereo unspecified)	103% (inactive)	102% (inactive)	98.3% (inactive)	8.29% (inactive)	90%	98.3%	-6.89% (inactive)	-4% (inactive)
CC(C)CC1NC(=O)N(CC(=O)N2CCN(S(=O)(=O)c3ccc(Cl)cc3)CC2)C1=O (stereo unspecified)	97% (inactive)	91.7% (inactive)	96.4% (inactive)	-19.2% (inactive)	116%	96.4%	0% (inactive)	5.83% (inactive)
CCC(=O)OC1(C#CCOc2ccc(OC)cc2)CCN(C)CC1	94% (inactive)	105% (inactive)	105% (inactive)	1.41% (inactive)	103%	105%	-0.53% (inactive)	1.64% (inactive)
O=C(NC1(C(F)(F)F)C(=O)Nc2c1c(=O)[nH]c(=O)n2Cc1ccco1)C1CCCCC1 (stereo unspecified)	106% (inactive)	97.6% (inactive)	97.9% (inactive)	17.5% (inactive)	80.4%	97.9%	-6.49% (inactive)	-1.82% (inactive)
O=C(O)CCNC(=O)c1ccccc1	84% (inactive)	99.1% (inactive)	98.7% (inactive)	7.94% (inactive)	90.7%	98.7%	2.47% (inactive)	1.17% (inactive)
COCC(=O)Nc1c(C(=O)Nc2ccccc2OC)oc2ccccc12	78% (inactive)	59% (inactive)	75.1% (inactive)	-7.66% (inactive)	82.8%	75.1%	-8.78% (inactive)	-2.79% (inactive)
